Tests used:
[1] = molecular target: T1, Glucagon-like peptide 1 receptor (Rattus norvegicus) (UniProt P32301); test: Agonist activity at rat GLP1R expressed in HEK293 cells assessed as stimulation of cAMP levels incubated for 6 hrs by multiple response element/cAMP response element (MRE/CRE)-driven reporter gene assay relative to 10 nM GLP1; assay type: functional, cell-based
T1 sequence (whole entry): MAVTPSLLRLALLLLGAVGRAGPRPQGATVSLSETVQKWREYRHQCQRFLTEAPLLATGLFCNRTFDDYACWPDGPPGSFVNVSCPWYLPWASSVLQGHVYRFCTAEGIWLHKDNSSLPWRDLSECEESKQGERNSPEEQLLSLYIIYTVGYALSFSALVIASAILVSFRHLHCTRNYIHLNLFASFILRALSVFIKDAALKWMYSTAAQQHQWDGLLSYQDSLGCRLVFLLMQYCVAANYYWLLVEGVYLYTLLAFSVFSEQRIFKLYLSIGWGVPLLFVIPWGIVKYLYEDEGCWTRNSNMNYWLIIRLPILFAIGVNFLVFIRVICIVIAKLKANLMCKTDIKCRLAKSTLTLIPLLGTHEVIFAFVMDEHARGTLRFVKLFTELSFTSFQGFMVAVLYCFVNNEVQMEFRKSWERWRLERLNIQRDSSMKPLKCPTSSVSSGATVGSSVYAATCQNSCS
Summary of the method: (§1)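 Stable HEK293 line co-expressing rat GLP-1R (pCMV-Tag2B) and a luciferase reporter with 3× MRE plus 1× CRE, seeded at 40000 cells/well and cultured overnight. Compounds in DMSO or GLP-1(7−37) were added for 6 h, then cells were lysed and luciferase read (Steady-Glo). The 10 nM GLP-1 maximum was taken as 100%. Mean ± SEM of two independent experiments; some values come from a single run.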

[2] = molecular target: T2, Glucagon-like peptide 1 receptor (Rattus norvegicus, UniProt P32301); test: Agonist activity at rat GLP1R expressed in HEK293 cells assessed as stimulation of cAMP levels incubated for 6 hrs by multiple response element/cAMP response element (MRE/CRE)-driven reporter gene assay; assay type: functional, cell-based; summary of the method: as §1
T2 sequence (P32301 whole entry): T1 sequence (whole entry)

[3] = molecular target: T2, Glucagon-like peptide 1 receptor; test: Inhibition of [125I]GLP1 (7-36) amide binding to rat GLP1R expressed in HEK293 cells; assay type: cell-based
Summary of the method: (§2)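 Membranes (17 μg protein) from HEK293 cells stably expressing rat GLP-1R were preincubated 5 h at 4 °C with FlashBlue beads (150 μg). Then 40 pM [125I]GLP-1(7−36) amide or [125I]Exendin(9−39) was added with aprotinin 2 μg/mL, leupeptin 100 μM and test compound at varied concentrations. Incubated overnight at 4 °C, then bound radioactivity counted. Mean ± SEM of two independent experiments.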

[4] = molecular target: T1, Glucagon-like peptide 1 receptor (Rattus norvegicus); test: Inhibition of [125I]GLP1 (7-36) amide binding to rat GLP1R expressed in HEK293 cells relative to untreated control; assay type: cell-based; set-up: concentration or dose not given beside the values; details: concentration not given here; summary of the method: as §2
[5] = molecular target: T1, Glucagon-like peptide 1 receptor (Rattus norvegicus); test: Inhibition of [125I]Exendin (9-39) binding to rat GLP1R expressed in HEK293 cells; assay type: cell-based; set-up: concentration or dose not given beside the values; details: concentration not given here; summary of the method: as §2

SMILES	Efficacy [1]	EC50 [2]	IC50 [3]	inhibition [4]	inhibition [5]
COc1cc([C@H]2[C@](NC(=O)c3ccc(NC(=O)OC(C)(C)C)cc3)(C(=O)O)[C@@H](c3ccc(OC(=O)C(C)C)c(OC)c3)[C@]2(NC(=O)c2ccc(NC(=O)OC(C)(C)C)cc2)C(=O)O)ccc1OC(=O)C(C)C	65%	1.38 µM	7.5 µM	47.2%	34.8%
COc1cc([C@H]2[C@](NC(=O)c3ccc(NC(=O)OC(C)(C)C)cc3)(C(=O)O)[C@@H](c3ccc(OC(=O)C45CC6CC(CC(C6)C4)C5)c(OC)c3)[C@]2(NC(=O)c2ccc(NC(=O)OC(C)(C)C)cc2)C(=O)O)ccc1OC(=O)C12CC3CC(CC(C3)C1)C2	86%	2.15 µM	3.6 µM	75.8%	63.5%
COc1cc([C@H]2[C@](NC(=O)c3ccc(NC(=O)OC(C)(C)C)cc3)(C(=O)O)[C@@H](c3ccc(OCc4ccc(F)cc4)c(OC)c3)[C@]2(NC(=O)c2ccc(NC(=O)OC(C)(C)C)cc2)C(=O)O)ccc1OCc1ccc(F)cc1	< 15%	> 20 µM	> 20 µM	< 15%	< 15%
COc1cc([C@H]2[C@](NC(=O)c3ccc(NC(=S)Nc4cccc5ccccc45)cc3)(C(=O)O)[C@@H](c3ccc(OC(=O)c4cccs4)c(OC)c3)[C@]2(NC(=O)c2ccc(NC(=S)Nc3cccc4ccccc34)cc2)C(=O)O)ccc1OC(=O)c1cccs1	29.8%	2.12 µM	3 µM	57.4%	52.3%
COc1cc([C@H]2[C@](NC(=O)c3ccc(NC(=O)OC(C)(C)C)cc3)(C(=O)OC)[C@@H](c3ccc(OC(=O)c4cccs4)c(OC)c3)[C@]2(NC(=O)c2ccc(NC(=O)OC(C)(C)C)cc2)C(=O)OC)ccc1OC(=O)c1cccs1	< 15%	> 20 µM	> 20 µM	< 15%	< 15%
COc1cc([C@H]2C[C@]2(NC(=O)c2ccc(NC(=O)OC(C)(C)C)cc2)C(=O)O)ccc1OC(=O)c1cccs1	< 15%	> 20 µM	> 20 µM	< 15%	< 15%
CCCOc1ccc([C@H]2[C@](NC(=O)c3ccc(NC(=O)OC(C)(C)C)cc3)(C(=O)O)[C@@H](c3ccc(OCCC)cc3)[C@]2(NC(=O)c2ccc(NC(=O)OC(C)(C)C)cc2)C(=O)O)cc1	< 15%	> 20 µM	> 20 µM	< 15%	< 15%
COc1cc([C@H]2[C@](NC(=O)c3ccc(NC(=O)CCl)cc3)(C(=O)O)[C@@H](c3ccc(OC(=O)c4cccs4)c(OC)c3)[C@]2(NC(=O)c2ccc(NC(=O)CCl)cc2)C(=O)O)ccc1OC(=O)c1cccs1	58%	3.8 µM	8.5 µM	43.8%	32.9%
COc1cc([C@H]2[C@](NC(=O)c3ccc(NC(=O)OC(C)(C)C)cc3)(C(=O)O)[C@@H](c3ccc(OC(=O)c4cccs4)c(OC)c3)[C@@]2(NC(=O)c2ccc(NC(=O)OC(C)(C)C)cc2)C(=O)O)ccc1OC(=O)c1cccs1	< 15%	> 20 µM	3.6 µM	64.7%	55.9%
COc1cccc([C@H]2[C@](NC(=O)c3ccc(NC(=O)OC(C)(C)C)cc3)(C(=O)O)[C@@H](c3cccc(OC)c3)[C@]2(NC(=O)c2ccc(NC(=O)OC(C)(C)C)cc2)C(=O)O)c1	< 15%	> 20 µM	> 20 µM	< 15%	< 15%
CNC(=S)Nc1ccc(C(=O)N[C@]2(C(=O)O)[C@H](c3ccc(OC(=O)c4cccs4)c(OC)c3)[C@@](NC(=O)c3ccc(NC(=S)NC)cc3)(C(=O)O)[C@@H]2c2ccc(OC(=O)c3cccs3)c(OC)c2)cc1	68%	9.12 µM	1.4 µM	72.7%	70.1%
COc1cc([C@H]2[C@](NC(=O)c3ccc(NC(=O)C(C)C)cc3)(C(=O)O)[C@@H](c3ccc(OC(=O)C4CCC4)c(OC)c3)[C@]2(NC(=O)c2ccc(NC(=O)C(C)C)cc2)C(=O)O)ccc1OC(=O)C1CCC1	50.7%	15.8 µM	9.6 µM	47.9%	36.8%
COc1cc([C@H]2[C@](NC(=O)c3ccc(NC(=O)OC(C)(C)C)cc3)(C(=O)O)[C@@H](c3ccc(OC(=O)c4ccc(C)s4)c(OC)c3)[C@]2(NC(=O)c2ccc(NC(=O)OC(C)(C)C)cc2)C(=O)O)ccc1OC(=O)c1ccc(C)s1	67%	19.1 µM	17.5 µM	40.1%	29.4%
CCCC(=O)Oc1ccc([C@H]2[C@](NC(=O)c3ccc(NC(=O)OC(C)(C)C)cc3)(C(=O)O)[C@@H](c3ccc(OC(=O)CCC)c(OC)c3)[C@]2(NC(=O)c2ccc(NC(=O)OC(C)(C)C)cc2)C(=O)O)cc1OC	86%	3.33 µM	7.5 µM	65.1%	53.8%
CCC(=O)Oc1ccc([C@H]2[C@](NC(=O)c3ccc(NC(=O)OC(C)(C)C)cc3)(C(=O)O)[C@@H](c3ccc(OC(=O)CC)c(OC)c3)[C@]2(NC(=O)c2ccc(NC(=O)OC(C)(C)C)cc2)C(=O)O)cc1OC	91%	2.5 µM	2.7 µM	86%	68.3%
CCOC(=O)CNC(=O)Nc1ccc(C(=O)N[C@]2(C(=O)O)[C@H](c3ccc(OC(=O)c4cccs4)c(OC)c3)[C@@](NC(=O)c3ccc(NC(=O)NCC(=O)OCC)cc3)(C(=O)O)[C@@H]2c2ccc(OC(=O)c3cccs3)c(OC)c2)cc1	33.7%	4.5 µM	4.3 µM	43.8%	37.9%
COc1cc([C@H]2[C@](NC(=O)c3ccc(NC(=O)OC(C)(C)C)cc3)(C(=O)O)[C@@H](c3ccc(OC(=O)C4CCCCC4)c(OC)c3)[C@]2(NC(=O)c2ccc(NC(=O)OC(C)(C)C)cc2)C(=O)O)ccc1OC(=O)C1CCCCC1	< 15%	> 20 µM	> 20 µM	< 15%	< 15%

Stronger by EC50 [2], values ahead:

Efficacy [1]	EC50 [2]	IC50 [3]	inhibition [4]	inhibition [5]	SMILES
60.8%	1.11 µM	0.5 µM	47.6%	33.4%	COc1cc([C@H]2[C@](NC(=O)c3ccc(NC(=O)C(C)(C)C)cc3)(C(=O)O)[C@@H](c3ccc(OC(=O)c4cccs4)c(OC)c3)[C@]2(NC(=O)c2ccc(NC(=O)C(C)(C)C)cc2)C(=O)O)ccc1OC(=O)c1cccs1
87.5%	0.749 µM	1.2 µM	53.6%	45.6%	COc1cc([C@H]2[C@](NC(=O)c3ccc(NC(=O)C4CCC4)cc3)(C(=O)O)[C@@H](c3ccc(OC(=O)c4cccs4)c(OC)c3)[C@]2(NC(=O)c2ccc(NC(=O)C3CCC3)cc2)C(=O)O)ccc1OC(=O)c1cccs1
48.4%	0.696 µM	4.9 µM	75.2%	36.1%	CCC(=O)Nc1ccc(C(=O)N[C@]2(C(=O)O)[C@H](c3ccc(OC(=O)c4cccs4)c(OC)c3)[C@@](NC(=O)c3ccc(NC(=O)CC)cc3)(C(=O)O)[C@@H]2c2ccc(OC(=O)c3cccs3)c(OC)c2)cc1
35.9%	0.657 µM	0.3 µM	39.3%	37.9%	COc1cc([C@H]2[C@](NC(=O)c3ccc(NC(=O)C4CCCC4)cc3)(C(=O)O)[C@@H](c3ccc(OC(=O)c4cccs4)c(OC)c3)[C@@]2(NC(=O)c2ccc(NC(=O)C3CCCC3)cc2)C(=O)O)ccc1OC(=O)c1cccs1
85.6%	0.326 µM	3.1 µM	50.2%	< 15%	CCOc1cc([C@H]2[C@](NC(=O)c3ccc(NC(=O)OC(C)(C)C)cc3)(C(=O)O)[C@@H](c3ccc(OC(=O)c4cccs4)c(OCC)c3)[C@]2(NC(=O)c2ccc(NC(=O)OC(C)(C)C)cc2)C(=O)O)ccc1OC(=O)c1cccs1
84.2%	0.148 µM	1.2 µM	86.4%	67.8%	COc1cc([C@H]2[C@](NC(=O)c3ccc(NC(=O)C4CC4)cc3)(C(=O)O)[C@@H](c3ccc(OC(=O)c4cccs4)c(OC)c3)[C@]2(NC(=O)c2ccc(NC(=O)C3CC3)cc2)C(=O)O)ccc1OC(=O)c1cccs1
61.1%	0.118 µM	2.31 µM	55.4%	30.6%	COc1cc([C@H]2[C@](NC(=O)c3ccc(NC(C)=O)cc3)(C(=O)O)[C@@H](c3ccc(OC(=O)c4cccs4)c(OC)c3)[C@]2(NC(=O)c2ccc(NC(C)=O)cc2)C(=O)O)ccc1OC(=O)c1cccs1
